Calls of active or inactive are those of the source.
How the values were obtained:
Mus musculus [1] = test: Anticonvulsant activity in mouse assessed as protection against maximal electroshock-induced hindlimb tonic extensor component of seizure at 300 mg/kg, ip after 4 hrs by MES test; assay type: functional, organism-based; design: dose 300 mg/kg
In short: (§1)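 Mice were dosed ip at 30, 100 or 300 mg/kg in 0.9% NaCl or 30% PEG 400 (0.01 ml/g), with four animals per dose. One mouse per dose got MES at 30 min and another at 4 h. Stimulus: 60-Hz AC, 50 mA, 0.2 s, corneal electrodes. Protection was abolition of hindlimb tonic extension; the lowest active dose was scored.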

Mus musculus [2] = test: Anticonvulsant activity in mouse assessed as protection against maximal electroshock-induced hindlimb tonic extensor component of seizure at 300 mg/kg, ip after 30 mins by MES test; assay type: functional, organism-based; design: dose 300 mg/kg; in short: as §1
Mus musculus [3] = test: Anticonvulsant activity in mouse assessed as protection against metrazole-induced seizures at 300 mg/kg, ip after 30 mins by subcutaneous pentylenetetrazole seizure threshold test; assay type: functional, organism-based; design: dose 300 mg/kg
In short: (§2)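 Screen in mice given 30, 100 or 300 mg/kg ip in 0.9% NaCl or 30% PEG 400 (0.01 ml/g), four animals per dose. Subcutaneous metrazole challenge was given to one mouse per dose at 30 min and to another at 4 h. Activity was scored as the lowest active dose.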

Mus musculus [4] = test: Anticonvulsant activity in mouse assessed as protection against metrazole-induced seizures at 300 mg/kg, ip after 4 hrs by subcutaneous pentylenetetrazole seizure threshold test; assay type: functional, organism-based; design: dose 300 mg/kg; in short: as §2
Mus musculus [5] = test: Anticonvulsant activity in mouse assessed as protection against metrazole-induced seizures at 100 mg/kg, ip after 4 hrs by subcutaneous pentylenetetrazole seizure threshold test; assay type: functional, organism-based; design: dose 100 mg/kg; in short: as §2
Mus musculus [6] = test: Neurotoxicity in ip dosed mouse assessed as CNS depression; assay type: toxicity, organism-based, Central nervous system; details: in vivo
Mus musculus [7] = test: Anticonvulsant activity in ip dosed mouse assessed as protection against metrazole-induced seizures by subcutaneous pentylenetetrazole seizure threshold test; assay type: functional
In short: (§3)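 Against subcutaneous metrazole in ip-dosed mice (0.9% NaCl or 30% PEG 400 vehicle), ED50 was taken at 30 min or at the time of peak effect (0.5 h or 2 h, as the line states). ED50 and confidence limits were derived by Litchfield–Wilcoxon.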

Mus musculus [8] = test: Anticonvulsant activity in ip dosed mouse assessed as protection against maximal electroshock-induced hindlimb tonic extensor component of seizure by MES test; assay type: functional
In short: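 Mice dosed ip at 30, 100 and 300 mg/kg, compound in 0.9% NaCl or 30% PEG 400 (0.01 ml/g); four animals per dose, one tested at 30 min and one at 4 h. Seizure induced by 60-Hz corneal current, 50 mA, 0.2 s; protection = abolition of hindlimb tonic extension. ED50 with confidence limits by Litchfield–Wilcoxon.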

Mus musculus [9] = test: Anticonvulsant activity against metrazole-induced seizures in ip dosed mouse assessed as duration of action by subcutaneous pentylenetetrazole seizure threshold test; assay type: functional; in short: as §2
Mus musculus [10] = test: Anticonvulsant activity in mouse assessed as protection against metrazole-induced seizures at 30 mg/kg, ip after 4 hrs by subcutaneous pentylenetetrazole seizure threshold test; assay type: functional, organism-based; design: dose 30 mg/kg; in short: as §2
Mus musculus [11] = test: Anticonvulsant activity in ip dosed mouse assessed as protection against metrazole-induced seizures after 0.5 hrs by subcutaneous pentylenetetrazole seizure threshold test; assay type: functional; in short: as §3
[12] = Neurotoxicity in ip dosed mouse by rotarod test; assay type: toxicity, organism-based; details: in vivo
Mus musculus [13] = test: Anticonvulsant activity in mouse assessed as protection against metrazole-induced seizures at 30 mg/kg, ip after 30 mins by subcutaneous pentylenetetrazole seizure threshold test; assay type: functional, organism-based; design: dose 30 mg/kg; in short: as §2
Mus musculus [14] = test: Anticonvulsant activity against maximal electroshock-induced hindlimb tonic extensor component of seizure in ip dosed mouse assessed as duration of action by MES test; assay type: functional; in short: as §1
Mus musculus [15] = test: Anticonvulsant activity in ip dosed mouse assessed as protection against maximal electroshock-induced hindlimb tonic extensor component of seizure after 2 hrs by MES test; assay type: functional
In short: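 MES ED50 in ip-dosed mice (0.9% NaCl or 30% PEG 400 vehicle) was read at the time of peak effect (2 h). Stimulus: 60-Hz AC, 50 mA, 0.2 s via corneal electrodes, with abolition of hindlimb tonic extension as the end point. ED50 and confidence limits were derived by Litchfield–Wilcoxon.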

Mus musculus [16] = test: Anticonvulsant activity in ip dosed mouse assessed as protection against metrazole-induced seizures after 2 hrs by subcutaneous pentylenetetrazole seizure threshold test; assay type: functional; in short: as §3
Mus musculus [17] = test: Anticonvulsant activity in mouse assessed as protection against maximal electroshock-induced hindlimb tonic extensor component of seizure at 100 mg/kg, ip after 4 hrs by MES test; assay type: functional, organism-based; design: dose 100 mg/kg; in short: as §1
Mus musculus [18] = test: Anticonvulsant activity in mouse assessed as protection against maximal electroshock-induced hindlimb tonic extensor component of seizure at 30 mg/kg, ip after 4 hrs by MES test; assay type: functional, organism-based; design: dose 30 mg/kg; in short: as §1
Mus musculus [19] = test: Anticonvulsant activity in mouse assessed as protection against maximal electroshock-induced hindlimb tonic extensor component of seizure at 100 mg/kg, ip after 30 mins by MES test; assay type: functional, organism-based; design: dose 100 mg/kg; in short: as §1

| SMILES | Activity (Mus musculus [1]) | Activity (Mus musculus [2]) | Activity (Mus musculus [3]) | Activity (Mus musculus [4]) | Activity (Mus musculus [13]) | also measured |
| --- | --- | --- | --- | --- | --- | --- |
| CN1C(=O)CC(C(=O)c2ccc(NC(=O)/C=C\C(=O)O)cc2)(c2ccccc2)C1=O (stereo not given) | inactive | inactive | inactive | inactive | – | – |
| CN1C(=O)CC(CCCN2C(=O)C=CC2=O)(c2ccccc2)C1=O (stereo not given) | inactive | inactive | inactive | – | – | Activity (Mus musculus [5]): Active; Activity (Mus musculus [6]): Toxic |
| CN1C(=O)CC(CCNC(=O)CCl)(c2ccccc2)C1=O (stereo not given) | inactive | inactive | inactive | inactive | – | – |
| CCC1(C)CC(=O)NC1=O (stereo not given) [ETHOSUXIMIDE] | inactive | inactive | Active | inactive | – | ED50 (Mus musculus [7]): 130 mg/kg; ED50 (Mus musculus [8]): > 1000 mg/kg |
| CN1C(=O)CC(c2ccc(NC(=O)CCl)cc2)C1=O (stereo not given) | inactive | inactive | inactive | inactive | – | – |
| CN1C(=O)CC(c2ccc(NC(=O)CBr)cc2)C1=O (stereo not given) | inactive | inactive | – | – | Active | Time (Mus musculus [9]): 3.5 h; Activity (Mus musculus [10]): Active; ED50 (Mus musculus [11]): 35 mg/kg; TD50 [12]: 54 mg/kg; Activity (Mus musculus [6]): Toxic |
| CN1C(=O)CC(C(=O)CCl)(c2ccccc2)C1=O (stereo not given) | Active | Active | – | inactive | Active | Time (Mus musculus [14]): 3.5 h; ED50 (Mus musculus [15]): 225 mg/kg; ED50 (Mus musculus [16]): 100 mg/kg |
| CN1C(=O)CC(CCCNC(=O)/C=C\C(=O)O)(c2ccccc2)C1=O (stereo not given) | inactive | inactive | inactive | inactive | – | – |
| CN1C(=O)CC(C(=O)CBr)(c2ccccc2)C1=O (stereo not given) | inactive | inactive | – | inactive | Active | – |
| CN1C(=O)CC(C(=O)c2ccc(N3C(=O)C=CC3=O)cc2)(c2ccccc2)C1=O (stereo not given) | inactive | inactive | inactive | inactive | – | – |
| CN1C(=O)CC(c2ccc(NC(=O)CI)cc2)C1=O (stereo not given) | – | inactive | – | inactive | Active | Activity (Mus musculus [17]): Active; Activity (Mus musculus [6]): Toxic |
| CN1C(=O)CC(CCNC(=O)/C=C\C(=O)O)(c2ccccc2)C1=O (stereo not given) | inactive | inactive | inactive | inactive | – | – |
| CN1C(=O)CC(CCN2C(=O)C=CC2=O)(c2ccccc2)C1=O (stereo not given) | – | inactive | – | – | Active | Time (Mus musculus [9]): 3.5 h; Activity (Mus musculus [10]): Active; Activity (Mus musculus [18]): Active; Activity (Mus musculus [6]): Toxic |
| CN1C(=O)CC(c2ccc(N3C(=O)C=CC3=O)cc2)C1=O (stereo not given) | inactive | inactive | – | inactive | Active | Activity (Mus musculus [6]): Toxic |
| CN1C(=O)CC(c2ccccc2)C1=O (stereo not given) [PHENSUXIMIDE] | Active | – | – | – | Active | Activity (Mus musculus [10]): Active; Activity (Mus musculus [19]): Active; TD50 [12]: 232 mg/kg; ED50 (Mus musculus [7]): 50 mg/kg |
| CN1C(=O)CC(C)(c2ccccc2)C1=O (stereo not given) [METHSUXIMIDE] | Active | Active | – | inactive | Active | TD50 [12]: 188 mg/kg; ED50 (Mus musculus [7]): 35 mg/kg; ED50 (Mus musculus [8]): 76 mg/kg |
| CN1C(=O)CC(c2ccc(NC(=O)/C=C\C(=O)O)cc2)C1=O (stereo not given) | inactive | inactive | inactive | inactive | – | – |
| CN1C(=O)CC(C(=O)c2ccc(NC(=O)CBr)cc2)(c2ccccc2)C1=O (stereo not given) | inactive | inactive | inactive | inactive | – | – |
| CN1C(=O)CC(CCCNC(=O)CCl)(c2ccccc2)C1=O (stereo not given) | inactive | inactive | inactive | inactive | – | – |
